Structures are written as SMILES.

A word on the Kd: it is the concentration at which binding is half-saturated.

The test deals with Peptidyl-prolyl cis-trans isomerase NIMA-interacting 1 (Homo sapiens, UniProt Q13526). The test is described as follows: Dissociation constant for human peptidyl-prolyl cis-trans isomerase NIMA-interacting 1. Put shortly: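 15N-labeled Pin1 WW domain (His6-tagged, expressed in E. coli BL21(DE3)) in 25 mM deuterated Tris-HCl pH 6.8, 50 mM NaCl, 5 mM DTT, 2.5 mM EDTA, 10% D2O; 600 MHz 1H-15N HSQC at 293 K. 50 μM protein titrated with ligand 0.025–1 mM final; chemical shift perturbations fitted to a single-site equation for KD.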
Chain of Peptidyl-prolyl cis-trans isomerase NIMA-interacting 1 (Q13526 whole entry, the tested form may be a part): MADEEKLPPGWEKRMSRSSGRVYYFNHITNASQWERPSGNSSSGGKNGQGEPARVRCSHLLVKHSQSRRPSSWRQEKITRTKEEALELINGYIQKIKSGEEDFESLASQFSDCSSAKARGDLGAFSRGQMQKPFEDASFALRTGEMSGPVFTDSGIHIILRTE

The molecule `NC(=O)[C@@H]1CCCN1C(=O)CCNc1c(O)c(=O)c1=O` [1-[(S)-3-(2-Hydroxy-3,4-dioxo-cyclobut-1-enylamino)-propionyl]-pyrrolidine-2-carboxylic acid amide] gave a Kd of over 2000 µM.

For the origin of these results see BindingDB's records for doi:10.1021/jm0500119 (Cnrs-University of Lille 2 Umr 8525, 2005).
